The source of these data is ChEMBL document CHEMBL1147605, “Syntheses and biological evaluation of new fluoroquinolone antibacterials containing chiral oxiimino pyrrolidine” (Bioorg Med Chem Lett, 2004).

As usually defined, the MIC is the lowest concentration found to suppress growth. Higher therefore signals weaker potency.

The subject of assay [1] is Pseudomonas aeruginosa. Kind of assay: In vitro antibacterial activity against the Ofloxacin Resistant Pseudomonas aeruginosa 279II. Type of assay: functional. Put shortly: (§1)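 MICs by agar dilution following National Committee for Clinical Laboratory Standards recommendations; all strains obtained from Hoechst.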
In assay [2] the test system is Staphylococcus aureus. Nature of the assay: In vitro antibacterial activity against the Staphylococcus aureus SG511. It counts as functional.
The next assay deals with Enterococcus sp. Nature of the assay: In vitro antibacterial activity against the Ofloxacin Resistant Enterococcus knothe 101. It counts as functional. The procedure, abridged:
as §1

In assay [3] the test system is Streptococcus pyogenes. Nature of the assay: In vitro antibacterial activity against the Streptococcus pyogenes 308A. It counts as functional.
For assay [4], the system named is Staphylococcus epidermidis. Kind of assay: In vitro antibacterial activity against the Ofloxacin Resistant Staphylococcus epidermidis 291. It counts as functional. Put shortly: as §1
A further assay concerns Klebsiella. Kind of assay: In vitro antibacterial activity against the Ofloxacin Resistant Klebsiella species 30-92. Type of assay: functional. Put shortly:
as §1

Assay [5] concerns Pseudomonas aeruginosa. Nature of the assay: In vitro antibacterial activity against the Pseudomonas aeruginosa 1771M. Type of assay: functional.
The test system of assay [6] is Staphylococcus aureus. Nature of the assay: In vitro antibacterial activity against the Ofloxacin Resistant Staphylococcus aureus 303. Type of assay: functional. The procedure, abridged: as §1
Assay [7] has as its system Escherichia coli. Nature of the assay: In vitro antibacterial activity against the Escherichia coli 078. It counts as functional.
A further assay concerns Enterobacter cloacae. Kind of assay: In vitro antibacterial activity against the Enterobacter cloacae 1321 E. Type of assay: functional.
The next assay has as its system Salmonella typhimurium. Nature of the assay: In vitro antibacterial activity against the Salmonella Typhimurium. Conditions: Salmonella enterica. It counts as functional, Salmonella enterica subsp. enterica serovar Typhimurium.
Assay [8] deals with Pseudomonas aeruginosa. Kind of assay: In vitro antibacterial activity against the Pseudomonas aeruginosa 1592E. Type of assay: functional.
Assay [9] concerns Staphylococcus epidermidis. Nature of the assay: In vitro antibacterial activity against the Ofloxacin Resistant Staphylococcus epidermidis 319. It counts as functional. The procedure, abridged:
as §1

Assay [10] has as its system Staphylococcus aureus. Nature of the assay: In vitro antibacterial activity against the Ofloxacin Resistant Staphylococcus aureus 179. Type of assay: functional. Put shortly:
as §1

Assay [11] concerns Staphylococcus aureus. Kind of assay: In vitro antibacterial activity against the Methicillin-Resistant Staphylococcus aureus (MRSA) 705 E. Type of assay: functional. Put shortly:
as §1

In assay [12] the test system is Staphylococcus aureus. Nature of the assay: In vitro antibacterial activity against the Ofloxacin Resistant Staphylococcus aureus 293. Type of assay: functional. Put shortly:
as §1

Assay [13] deals with Escherichia coli. Nature of the assay: In vitro antibacterial activity against the Escherichia coli DC 2. It counts as functional.
In assay [14] the test system is Streptococcus pyogenes. Nature of the assay: In vitro antibacterial activity against the Streptococcus pyogenes 77A. Type of assay: functional.
Assay [15] concerns Staphylococcus aureus. Nature of the assay: In vitro antibacterial activity against the Methicillin-Resistant Staphylococcus aureus (MRSA) 690 E. It counts as functional. The procedure, abridged: as §1
Assay [16] deals with Staphylococcus aureus. Nature of the assay: In vitro antibacterial activity against the Staphylococcus aureus 285. It counts as functional.
Assay [17] concerns Staphylococcus aureus. Kind of assay: In vitro antibacterial activity against the Methicillin-Resistant Staphylococcus aureus (MRSA) 692 E. It counts as functional. The procedure, abridged: as §1
In assay [18] the test system is Staphylococcus aureus. Kind of assay: In vitro antibacterial activity against the Methicillin-Resistant Staphylococcus aureus (MRSA) 697 E. It counts as functional. The procedure, abridged: as §1
The subject of assay [19] is Staphylococcus aureus. Nature of the assay: In vitro antibacterial activity against the Methicillin-Resistant Staphylococcus aureus (MRSA) 701 E. Type of assay: functional. Put shortly:
as §1

Assay [20] relates to Staphylococcus aureus. Nature of the assay: In vitro antibacterial activity against the Methicillin-Resistant Staphylococcus aureus (MRSA) 707 E. Type of assay: functional. Put shortly:
as §1

Regarding `CO/N=C1\CN(c2c(F)c(N)c3c(=O)c(C(=O)O)cn(C4CC4)c3c2F)CC1(C)CN.Cl` (centres undefined), the MIC with Pseudomonas aeruginosa [1] is 6.25 µg/mL; against Staphylococcus aureus [2], less than 0.002 µg/mL; in the assay with Enterococcus sp., 0.025 µg/mL; with Streptococcus pyogenes [3], 0.013 µg/mL; in assay [4] it was 0.025 µg/mL; with Klebsiella, 0.781 µg/mL. For the same compound, the MIC in the assay with Pseudomonas aeruginosa [5] was 0.195 µg/mL; in the assay with Staphylococcus aureus [6], 0.025 µg/mL; against Escherichia coli [7] it was less than 0.002 µg/mL; in the assay on Enterobacter cloacae, less than 0.002 µg/mL; in the assay with Salmonella typhimurium, less than 0.002 µg/mL; against Pseudomonas aeruginosa [8], 0.391 µg/mL. Also, the MIC is 0.049 µg/mL in assay [9]; 0.025 µg/mL in the assay on Staphylococcus aureus [10]; 0.004 µg/mL against Staphylococcus aureus [11]; 0.025 µg/mL against Staphylococcus aureus [12]; 0.007 µg/mL in the assay with Escherichia coli [13]; less than 0.002 µg/mL in the assay with Streptococcus pyogenes [14].
Consider `CO/N=C1\CN(c2c(F)c(N)c3c(=O)c(C(=O)O)cn(C4CC4)c3c2F)C[C@@]1(C)CN.Cl`, for which the MIC against Staphylococcus aureus [15] was 0.004 µg/mL; in the assay on Pseudomonas aeruginosa [1], 3.12 µg/mL; in the assay with Staphylococcus aureus [2] it was less than 0.002 µg/mL; in the assay with Enterococcus sp., 0.195 µg/mL; in the assay on Streptococcus pyogenes [3], 0.049 µg/mL; in [4], 0.391 µg/mL. The MIC against Staphylococcus aureus [16] was 0.004 µg/mL; in the assay with Klebsiella, 1.56 µg/mL; against Pseudomonas aeruginosa [5], 0.195 µg/mL; against Staphylococcus aureus [6] it was 0.195 µg/mL; in the assay on Escherichia coli [7], 0.004 µg/mL; in the assay on Enterobacter cloacae, less than 0.002 µg/mL. The MIC with Salmonella typhimurium was less than 0.002 µg/mL; against Pseudomonas aeruginosa [8], 0.391 µg/mL; in [9], 0.781 µg/mL; against Staphylococcus aureus [10] it was 0.195 µg/mL; in the assay on Staphylococcus aureus [11], 0.007 µg/mL; against Staphylococcus aureus [12] it was 0.195 µg/mL. Further, the MIC with Staphylococcus aureus [17] was 0.004 µg/mL; against Staphylococcus aureus [18] it was 0.004 µg/mL; in the assay with Escherichia coli [13], 0.013 µg/mL; with Streptococcus pyogenes [14], 0.013 µg/mL; against Staphylococcus aureus [19], 0.007 µg/mL.
Take `CO/N=C1\CN(c2nc3c(cc2F)c(=O)c(C(=O)O)cn3C2CC2)C[C@@]1(C)CN.Cl`: the MIC stood at 0.025 µg/mL with Staphylococcus aureus [15]; 6.25 µg/mL against Pseudomonas aeruginosa [1]; 0.049 µg/mL in the assay on Staphylococcus aureus [2]; 0.391 µg/mL with Enterococcus sp.; 0.195 µg/mL in the assay with Streptococcus pyogenes [3]; 3.12 µg/mL in assay [4]. Moreover, the MIC stood at 0.013 µg/mL in the assay with Staphylococcus aureus [20]; 0.049 µg/mL against Staphylococcus aureus [16]; 3.12 µg/mL in the assay on Klebsiella; 0.391 µg/mL in the assay on Pseudomonas aeruginosa [5]; 0.781 µg/mL in the assay with Staphylococcus aureus [6]; 0.025 µg/mL in the assay with Escherichia coli [7]. Moreover, the MIC came out at 0.007 µg/mL with Enterobacter cloacae; 0.013 µg/mL against Salmonella typhimurium; 0.781 µg/mL in the assay on Pseudomonas aeruginosa [8]; 6.25 µg/mL in assay [9]; 1.56 µg/mL in the assay with Staphylococcus aureus [10]; 0.049 µg/mL in the assay with Staphylococcus aureus [11]. Further, the MIC with Staphylococcus aureus [12] was found to be 1.56 µg/mL; with Staphylococcus aureus [17], 0.025 µg/mL; in the assay on Staphylococcus aureus [18], 0.025 µg/mL; with Escherichia coli [13], 0.098 µg/mL; in the assay with Streptococcus pyogenes [14], 0.098 µg/mL; in the assay with Staphylococcus aureus [19] it was 0.049 µg/mL.
On to `CO/N=C1\CN(c2c(F)cc3c(=O)c(C(=O)O)cn(C4CC4)c3c2F)CC1(C)CN.Cl` (centres undefined), for which the MIC in the assay on Staphylococcus aureus [2] came to 0.013 µg/mL; against Streptococcus pyogenes [3] it was 0.098 µg/mL; against Staphylococcus aureus [16], 0.013 µg/mL; in the assay with Pseudomonas aeruginosa [5], 0.781 µg/mL; against Escherichia coli [7] it was 0.025 µg/mL; in the assay with Enterobacter cloacae, 0.013 µg/mL. Besides, the MIC against Salmonella typhimurium is 0.025 µg/mL; with Pseudomonas aeruginosa [8], 1.56 µg/mL; in the assay with Escherichia coli [13], 0.049 µg/mL; with Streptococcus pyogenes [14] it was 0.025 µg/mL.
Regarding `CO/N=C1\CN(c2nc3c(cc2F)c(=O)c(C(=O)O)cn3C2CC2)CC1(C)CN.Cl` (centres undefined), the MIC in the assay on Staphylococcus aureus [15] was 0.004 µg/mL; against Pseudomonas aeruginosa [1] it was 6.25 µg/mL; in the assay with Staphylococcus aureus [2], 0.004 µg/mL; against Enterococcus sp., 0.098 µg/mL; in the assay on Streptococcus pyogenes [3], 0.098 µg/mL; in assay [4] it was 0.391 µg/mL. Moreover, the MIC against Staphylococcus aureus [20] was less than 0.002 µg/mL; in the assay on Staphylococcus aureus [16], 0.007 µg/mL; against Klebsiella it was 1.56 µg/mL; against Pseudomonas aeruginosa [5] it was 0.391 µg/mL; in the assay on Staphylococcus aureus [6] it was 0.195 µg/mL; in the assay with Escherichia coli [7], 0.004 µg/mL. Also, the minimum inhibitory concentration (MIC) turned out to be 0.004 µg/mL in the assay on Enterobacter cloacae; 0.007 µg/mL in the assay with Salmonella typhimurium; 0.781 µg/mL against Pseudomonas aeruginosa [8]; 0.391 µg/mL in [9]; 0.195 µg/mL against Staphylococcus aureus [10]; 0.013 µg/mL in the assay on Staphylococcus aureus [11]. Also, the MIC was 0.195 µg/mL against Staphylococcus aureus [12]; less than 0.002 µg/mL against Staphylococcus aureus [17]; 0.007 µg/mL against Staphylococcus aureus [18]; 0.049 µg/mL in the assay with Escherichia coli [13]; 0.025 µg/mL in the assay with Streptococcus pyogenes [14]; 0.007 µg/mL with Staphylococcus aureus [19].
